{"source": "ChEMBL document CHEMBL5724801", "about": "“EUbOPEN Chemogenomics Library - Multiplex” (2024)", "tested_on": "HEK-293T", "assay": "Multiplex assay against HEK293T", "format": "toxicity, cell-based", "details": "human", "in_short": "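Imaging took place on a CQ1 microscope at 37°C and 5% CO2 once compound had been added to live cells stained at seeding with Hoechst33342, BioTracker Green Microtubule Cytoskeleton Dye, MitoTracker Red and Annexin V Alexa Fluor 680. CellPathfinder machine-learning gating classed cells as Hoechst high-intensity objects or normal cells, classed normal cells as having healthy, pyknosed or fragmented nuclei, and classed pyknosed cells as mitotic or apoptotic. Tubulin, mitochondrial-mass and membrane-permeability phenotypes are per cents of the healthy-nucleus cells.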", "key": {"[1]": {"details": "12 h, 1 µM, compound concentration 1 uM"}, "[2]": {"details": "12 h, 10 µM, compound concentration 10 uM"}, "[3]": {"details": "24 h, 1 µM, compound concentration 1 uM"}, "[4]": {"details": "24 h, 10 µM, compound concentration 10 uM"}, "[5]": {"details": "48 h, 1 µM, compound concentration 1 uM"}, "[6]": {"details": "48 h, 10 µM, compound concentration 10 uM"}}, "note": "Several values for one entry are separate records, joined by “and”; a condition that tells them apart may be missing. Identical values can stand only once.", "data": [{"molecule": "CCN1CCN(Cc2ccc(Nc3ncc(F)c(-c4cc(F)c5nc(C)n(C(C)C)c5c4)n3)nc2)CC1.CS(=O)(=O)O", "values": [{"measurement": "Population Fragmented Nuclei (%)", "setting": "[1]", "result": "2.72% and 5.37%"}, {"measurement": "Population Healthy Nuclei (%)", "setting": "[1]", "result": "46.26% and 18.79%"}, {"measurement": "Population Hoechst High Intensity Objects (%)", "setting": "[1]", "result": "1.01% and 0%"}, {"measurement": "Population Membrane Permeable-Phenotype (%)", "setting": "[1]", "result": "0.74% and 0%"}, {"measurement": "Population Mitotic Cells (%)", "setting": "[1]", "result": "90.67% and 79.65%"}, {"measurement": "Population Normal (%)", "setting": "[1]", "result": "98.99% and 100%"}, {"measurement": "Population Pyknosed Nuclei (%)", "setting": "[1]", "result": "51.02% and 75.84%"}, {"measurement": "Population Tubulin-Different-Phenotype (%)", "setting": "[1]", "result": "23.53% and 64.29%"}, {"measurement": "Total Cell Count", "setting": "[1]", "result": "297 and 149"}, {"measurement": "Population Fragmented Nuclei (%)", "setting": "[2]", "result": "1.2% and 2.36%"}, {"measurement": "Population Hoechst High Intensity Objects (%)", "setting": "[2]", "result": "0.4% and 0%"}, {"measurement": "Population Membrane Permeable-Phenotype (%)", "setting": "[2]", "result": 0, "unit": "%"}, {"measurement": "Population Mitochondria Different-Phenotype (%)", "setting": "[2]", "result": "53.85% and 28.57%"}, {"measurement": "Population Mitotic Cells (%)", "setting": "[2]", "result": "88.21% and 74.36%"}, {"measurement": "Population Normal (%)", "setting": "[2]", "result": "99.6% and 100%"}, {"measurement": "Population Pyknosed Nuclei (%)", "setting": "[2]", "result": "78% and 92.13%"}, {"measurement": "Population Tubulin-Different-Phenotype (%)", "setting": "[2]", "result": "84.62% and 28.57%"}, {"measurement": "Total Cell Count", "setting": "[2]", "result": "251 and 127"}, {"measurement": "Population Fragmented Nuclei (%)", "setting": "[3]", "result": "1.38% and 4.83%"}, {"measurement": "Population Healthy Nuclei (%)", "setting": "[3]", "result": "71.43% and 24.14%"}, {"measurement": "Population Hoechst High Intensity Objects (%)", "setting": "[3]", "result": "0.23% and 0%"}, {"measurement": "Population Membrane Permeable-Phenotype (%)", "setting": "[3]", "result": "2.9% and 2.86%"}, {"measurement": "Population Mitochondria Different-Phenotype (%)", "setting": "[3]", "result": "26.13% and 22.86%"}, {"measurement": "Population Mitotic Cells (%)", "setting": "[3]", "result": "82.2% and 83.5%"}, {"measurement": "Population Normal (%)", "setting": "[3]", "result": "99.77% and 100%"}, {"measurement": "Population Pyknosed Nuclei (%)", "setting": "[3]", "result": "27.19% and 71.03%"}, {"measurement": "Population Tubulin-Different-Phenotype (%)", "setting": "[3]", "result": "47.42% and 25.71%"}, {"measurement": "Total Cell Count", "setting": "[3]", "result": "435 and 145"}, {"measurement": "Population Fragmented Nuclei (%)", "setting": "[4]", "result": "0.69% and 4.07%"}, {"measurement": "Population Healthy Nuclei (%)", "setting": "[4]", "result": "25.86% and 10.57%"}, {"measurement": "Population Hoechst High Intensity Objects (%)", "setting": "[4]", "result": 0, "unit": "%"}, {"measurement": "Population Membrane Permeable-Phenotype (%)", "setting": "[4]", "result": "0% and 23.08%"}, {"measurement": "Population Mitochondria Different-Phenotype (%)", "setting": "[4]", "result": "52% and 38.46%"}, {"measurement": "Population Mitotic Cells (%)", "setting": "[4]", "result": "64.32% and 55.24%"}, {"measurement": "Population Normal (%)", "setting": "[4]", "result": 100, "unit": "%"}, {"measurement": "Population Pyknosed Nuclei (%)", "setting": "[4]", "result": "73.45% and 85.37%"}, {"measurement": "Population Tubulin-Different-Phenotype (%)", "setting": "[4]", "result": "93.33% and 53.85%"}, {"measurement": "Total Cell Count", "setting": "[4]", "result": "290 and 123"}, {"measurement": "Population Fragmented Nuclei (%)", "setting": "[5]", "result": "2.67% and 1.8%"}, {"measurement": "Population Healthy Nuclei (%)", "setting": "[5]", "result": "85.01% and 53.89%"}, {"measurement": "Population Hoechst High Intensity Objects (%)", "setting": "[5]", "result": "0.13% and 0%"}, {"measurement": "Population Membrane Permeable-Phenotype (%)", "setting": "[5]", "result": "9.27% and 2.22%"}, {"measurement": "Population Mitochondria Different-Phenotype (%)", "setting": "[5]", "result": "37.67% and 48.89%"}, {"measurement": "Population Mitotic Cells (%)", "setting": "[5]", "result": "82.47% and 79.73%"}, {"measurement": "Population Normal (%)", "setting": "[5]", "result": "99.87% and 100%"}, {"measurement": "Population Fragmented Nuclei (%)", "setting": "[6]", "result": "3.24% and 4.8%"}, {"measurement": "Population Healthy Nuclei (%)", "setting": "[6]", "result": "28.78% and 13.6%"}, {"measurement": "Population Hoechst High Intensity Objects (%)", "setting": "[6]", "result": "0% and 0.79%"}, {"measurement": "Population Membrane Permeable-Phenotype (%)", "setting": "[6]", "result": "1.25% and 0%"}, {"measurement": "Population Mitochondria Different-Phenotype (%)", "setting": "[6]", "result": "96.25% and 58.82%"}, {"measurement": "Population Mitotic Cells (%)", "setting": "[6]", "result": "30.16% and 40.2%"}, {"measurement": "Population Normal (%)", "setting": "[6]", "result": "100% and 99.21%"}, {"measurement": "Population Pyknosed Nuclei (%)", "setting": "[6]", "result": "67.99% and 81.6%"}, {"measurement": "Population Tubulin-Different-Phenotype (%)", "setting": "[6]", "result": "85% and 58.82%"}, {"measurement": "Total Cell Count", "setting": "[6]", "result": "278 and 126"}]}, {"molecule": "COc1cc2ncnc(Nc3ccc(Oc4ccccc4)cc3C)c2cc1OC.Cl", "values": [{"measurement": "Population Apoptotic (%)", "setting": "[1]", "result": "9.24% and 8.93%"}, {"measurement": "Population Fragmented Nuclei (%)", "setting": "[1]", "result": "2.79% and 1.37%"}, {"measurement": "Population Healthy Nuclei (%)", "setting": "[1]", "result": "50.51% and 21.92%"}, {"measurement": "Population Hoechst High Intensity Objects (%)", "setting": "[1]", "result": 0, "unit": "%"}, {"measurement": "Population Membrane Permeable-Phenotype (%)", "setting": "[1]", "result": "1.51% and 0%"}, {"measurement": "Population Mitochondria Different-Phenotype (%)", "setting": "[1]", "result": "24.62% and 9.38%"}, {"measurement": "Population Mitotic Cells (%)", "setting": "[1]", "result": "90.76% and 91.07%"}, {"measurement": "Population Normal (%)", "setting": "[1]", "result": 100, "unit": "%"}, {"measurement": "Population Pyknosed Nuclei (%)", "setting": "[1]", "result": "46.7% and 76.71%"}, {"measurement": "Population Tubulin-Different-Phenotype (%)", "setting": "[1]", "result": "6.53% and 18.75%"}, {"measurement": "Total Cell Count", "setting": "[1]", "result": "394 and 146"}, {"measurement": "Population Apoptotic (%)", "setting": "[2]", "result": "10.53% and 18.75%"}, {"measurement": "Population Fragmented Nuclei (%)", "setting": "[2]", "result": "1.92% and 2.05%"}, {"measurement": "Population Hoechst High Intensity Objects (%)", "setting": "[2]", "result": 0, "unit": "%"}, {"measurement": "Population Membrane Permeable-Phenotype (%)", "setting": "[2]", "result": "0.6% and 0%"}, {"measurement": "Population Mitochondria Different-Phenotype (%)", "setting": "[2]", "result": "17.86% and 20%"}, {"measurement": "Population Mitotic Cells (%)", "setting": "[2]", "result": "89.47% and 81.25%"}, {"measurement": "Population Normal (%)", "setting": "[2]", "result": 100, "unit": "%"}, {"measurement": "Population Pyknosed Nuclei (%)", "setting": "[2]", "result": "52.05% and 87.67%"}, {"measurement": "Total Cell Count", "setting": "[2]", "result": "365 and 146"}, {"measurement": "Population Apoptotic (%)", "setting": "[3]", "result": "18.7% and 16.84%"}, {"measurement": "Population Fragmented Nuclei (%)", "setting": "[3]", "result": "0.78% and 1.86%"}, {"measurement": "Population Healthy Nuclei (%)", "setting": "[3]", "result": "80.12% and 39.13%"}, {"measurement": "Population Hoechst High Intensity Objects (%)", "setting": "[3]", "result": 0, "unit": "%"}, {"measurement": "Population Membrane Permeable-Phenotype (%)", "setting": "[3]", "result": "2.13% and 1.59%"}, {"measurement": "Population Mitochondria Different-Phenotype (%)", "setting": "[3]", "result": "8.53% and 7.94%"}, {"measurement": "Population Mitotic Cells (%)", "setting": "[3]", "result": "81.3% and 83.16%"}, {"measurement": "Population Normal (%)", "setting": "[3]", "result": 100, "unit": "%"}, {"measurement": "Population Tubulin-Different-Phenotype (%)", "setting": "[3]", "result": "10.85% and 3.17%"}, {"measurement": "Population Apoptotic (%)", "setting": "[4]", "result": "30.37% and 35.11%"}, {"measurement": "Population Fragmented Nuclei (%)", "setting": "[4]", "result": "2.24% and 2.6%"}, {"measurement": "Population Hoechst High Intensity Objects (%)", "setting": "[4]", "result": "0.22% and 0%"}, {"measurement": "Population Membrane Permeable-Phenotype (%)", "setting": "[4]", "result": "0.66% and 0%"}, {"measurement": "Population Mitochondria Different-Phenotype (%)", "setting": "[4]", "result": "13.58% and 21.05%"}, {"measurement": "Population Mitotic Cells (%)", "setting": "[4]", "result": "69.63% and 64.89%"}, {"measurement": "Population Normal (%)", "setting": "[4]", "result": "99.78% and 100%"}, {"measurement": "Population Pyknosed Nuclei (%)", "setting": "[4]", "result": "30.2% and 85.06%"}, {"measurement": "Total Cell Count", "setting": "[4]", "result": "448 and 154"}, {"measurement": "Population Fragmented Nuclei (%)", "setting": "[5]", "result": "2.53% and 2.04%"}, {"measurement": "Population Healthy Nuclei (%)", "setting": "[5]", "result": "85.42% and 68.88%"}, {"measurement": "Population Hoechst High Intensity Objects (%)", "setting": "[5]", "result": "0.14% and 0%"}, {"measurement": "Population Membrane Permeable-Phenotype (%)", "setting": "[5]", "result": "4.9% and 2.96%"}, {"measurement": "Population Mitochondria Different-Phenotype (%)", "setting": "[5]", "result": "14.29% and 17.78%"}, {"measurement": "Population Mitotic Cells (%)", "setting": "[5]", "result": "92.22% and 73.68%"}, {"measurement": "Population Normal (%)", "setting": "[5]", "result": "99.86% and 100%"}, {"measurement": "Population Pyknosed Nuclei (%)", "setting": "[5]", "result": "12.06% and 29.08%"}, {"measurement": "Population Apoptotic (%)", "setting": "[6]", "result": "20.37% and 26.73%"}, {"measurement": "Population Fragmented Nuclei (%)", "setting": "[6]", "result": "1.69% and 2.03%"}, {"measurement": "Population Healthy Nuclei (%)", "setting": "[6]", "result": "77.27% and 46.7%"}, {"measurement": "Population Hoechst High Intensity Objects (%)", "setting": "[6]", "result": 0, "unit": "%"}, {"measurement": "Population Membrane Permeable-Phenotype (%)", "setting": "[6]", "result": "2.35% and 1.09%"}, {"measurement": "Population Mitochondria Different-Phenotype (%)", "setting": "[6]", "result": "53.61% and 47.83%"}, {"measurement": "Population Mitotic Cells (%)", "setting": "[6]", "result": "79.63% and 73.27%"}, {"measurement": "Population Normal (%)", "setting": "[6]", "result": 100, "unit": "%"}, {"measurement": "Population Pyknosed Nuclei (%)", "setting": "[6]", "result": "21.04% and 51.27%"}]}]}
